Measured values from ChEMBL document CHEMBL4811233, “Synthesis, Structure-Activity Relationships, and Antiviral Activity of Allosteric Inhibitors of Flavivirus NS2B-NS3 Protease” (J Med Chem, 2021).
Calls of active or inactive are those of the source. No cut-off for these calls is given here.

Tests used:
Nonstructural protein 3 = Nonstructural protein 3 (Zika virus, UniProt A0A024AXB9); test: Inhibition Zika virus NS2B (47 to 95 residues)/NS3 (1 to 170 residues) protease expressed in Escherichia coli BL21 using 7-amino-4-methylcoumarin as substrate by fluorescence assay
Nonstructural protein 3, sequence (A0A024AXB9 whole entry, the tested form may be a part): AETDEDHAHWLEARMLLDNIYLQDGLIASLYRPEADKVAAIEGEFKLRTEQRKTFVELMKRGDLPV
In short: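 Single-chain NS2B(47–95)–Gly4-Ser-Gly4–NS3(1–170) enzyme at 1 nM in 20 mM HEPES pH 7.3 with 0.05% Triton X-100. Compound (1 nM–10 µM, triplicate) is preincubated 10 min before adding Bz-Nle-Lys-Lys-Arg-AMC at 20 µM. Fluorescence (Ex 360/Em 460 nm) is read every 30 s. IC50 comes from dose-response fitting of initial velocities, 3 independent experiments with SD.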

Zika virus [1] = test: Antiviral activity against Zika virus infected in human U87 cells assessed as reduction in infectious virus in supernatant by measuring infection of Vero cells preincubated with viral infected […] cells for 48 hrs and measured following infection of supernatants with Vero cells for 7 days by microscopy; type: functional; conditions: U-87 MG
In short: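 U87 cells (2×10^4/well, DMEM with 2% FBS monolayer) infected with ZIKV FLR strain (passage-3 stock) at MOI 0.01 for 1 h, then washed. Compound added in triplicate for 48 h at 37 °C. Supernatant half-log dilutions are titrated on Vero cells in quadruplicate for 7 days, with CPE read by microscopy plus MTT. EC68 is the half-log TCID50 reduction versus control; ≥2 independent experiments.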

Genome polyprotein [2] = target: Genome polyprotein (West Nile virus, UniProt P06935); test: Inhibition West Nile virus NS3B/NS3 protease using 7-amino-4-methylcoumarin as substrate by fluorescence assay
Genome polyprotein (West Nile virus, UniProt P06935), sequence (P06935 1371-1501 limits assumed): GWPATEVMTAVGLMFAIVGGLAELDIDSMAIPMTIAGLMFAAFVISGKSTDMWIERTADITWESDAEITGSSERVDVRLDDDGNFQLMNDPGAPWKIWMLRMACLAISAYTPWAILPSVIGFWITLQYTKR
Genome polyprotein (West Nile virus, UniProt P06935), sequence (P06935 1502-2120 limits assumed): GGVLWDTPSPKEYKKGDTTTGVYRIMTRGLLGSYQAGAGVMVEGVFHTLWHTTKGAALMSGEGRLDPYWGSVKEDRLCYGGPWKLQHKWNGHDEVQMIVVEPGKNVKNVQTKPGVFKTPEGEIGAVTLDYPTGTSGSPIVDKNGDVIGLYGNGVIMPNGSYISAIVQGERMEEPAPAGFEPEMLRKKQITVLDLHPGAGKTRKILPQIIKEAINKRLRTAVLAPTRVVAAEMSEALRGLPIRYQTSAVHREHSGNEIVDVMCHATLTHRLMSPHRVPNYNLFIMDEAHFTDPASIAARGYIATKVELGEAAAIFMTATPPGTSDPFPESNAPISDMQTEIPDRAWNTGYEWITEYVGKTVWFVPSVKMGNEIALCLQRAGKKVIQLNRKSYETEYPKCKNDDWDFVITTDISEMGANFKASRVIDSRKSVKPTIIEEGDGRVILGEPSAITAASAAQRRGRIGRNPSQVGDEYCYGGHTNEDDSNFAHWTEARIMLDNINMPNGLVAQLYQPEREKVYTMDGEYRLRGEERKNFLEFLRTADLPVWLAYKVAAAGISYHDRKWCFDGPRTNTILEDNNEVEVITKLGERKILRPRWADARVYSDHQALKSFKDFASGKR

Genome polyprotein [3] = target: Genome polyprotein (dengue virus type 2, UniProt P29990); test: Inhibition Dengue serotype-2 NS3B/NS3 protease using 7-amino-4-methylcoumarin as substrate by fluorescence assay
Genome polyprotein (dengue virus type 2, UniProt P29990), sequence (P29990 1346-1475 limits assumed): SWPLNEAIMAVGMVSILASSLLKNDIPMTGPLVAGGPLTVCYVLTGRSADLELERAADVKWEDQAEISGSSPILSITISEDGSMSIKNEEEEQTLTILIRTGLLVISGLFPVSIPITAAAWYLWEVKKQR
Genome polyprotein (dengue virus type 2, UniProt P29990), sequence (P29990 1476-2093 limits assumed): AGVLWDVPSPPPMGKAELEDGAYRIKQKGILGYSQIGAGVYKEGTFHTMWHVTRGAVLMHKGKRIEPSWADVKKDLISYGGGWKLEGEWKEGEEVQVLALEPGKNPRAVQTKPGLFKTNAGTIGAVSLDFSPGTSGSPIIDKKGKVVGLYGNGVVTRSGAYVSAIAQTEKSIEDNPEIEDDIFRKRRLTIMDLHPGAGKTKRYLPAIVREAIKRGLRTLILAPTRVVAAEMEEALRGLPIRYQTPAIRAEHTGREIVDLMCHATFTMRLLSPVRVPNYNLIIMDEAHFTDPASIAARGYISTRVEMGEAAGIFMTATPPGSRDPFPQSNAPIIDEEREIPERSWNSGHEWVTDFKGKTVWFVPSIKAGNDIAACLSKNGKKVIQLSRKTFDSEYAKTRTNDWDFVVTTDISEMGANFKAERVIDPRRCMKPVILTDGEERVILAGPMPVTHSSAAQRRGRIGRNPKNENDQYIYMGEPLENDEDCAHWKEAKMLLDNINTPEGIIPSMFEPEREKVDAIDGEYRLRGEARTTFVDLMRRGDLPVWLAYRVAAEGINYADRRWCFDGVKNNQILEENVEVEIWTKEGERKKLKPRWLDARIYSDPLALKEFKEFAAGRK

Zika virus [4] = test: Antiviral activity against Zika Serotype 2 infected mouse model assessed as inhibition of viral load in brain at 30 mg/kg treated for 3 days; type: functional; conditions: 72 h, time 3 day
Zika virus [5] = test: Antiviral activity against Zika Serotype 2 infected mouse model assessed as inhibition of viral load in plasma at 30 mg/kg treated for 3 days; type: functional; conditions: 72 h, time 3 day
U-87 MG = test: Cytotoxicity against human U87 cells assessed as inhibition of proliferation at 10 uM by MTT assay; type: cell-based; conditions: u-87mg atcc
Vero = test: Cytotoxicity against African green monkey Vero cells assessed as inhibition of proliferation at 10 uM by MTT assay; type: cell-based; conditions: chlorocebus sabaeus
Zika virus [6] = test: Antiviral activity against Zika virus infected in human U87 cells assessed as inhibition of viral replication at 10 uM; type: functional, organism-based

| SMILES | IC50 (Nonstructural protein 3) [nM] | EC68 (Zika virus [1]) [µM] | IC50 (Genome polyprotein [2]) [nM] | IC50 (Genome polyprotein [3]) [nM] | inhibition in vivo at 30 mg/kg (Zika virus [4]) [%] | inhibition in vivo at 30 mg/kg (Zika virus [5]) [%] | Activity (U-87 MG) | Activity (Vero) | inhibition (Zika virus [6]) |
| --- | --- | --- | --- | --- | --- | --- | --- | --- | --- |
| NC(=O)c1ccc(-c2ncc(OCC3CCNCC3)nc2-c2ccc(-c3ccoc3)cc2)cc1 | 1100 | 2.5 | 1340 | 980 |  |  |  |  |  |
| Cc1cc(CN)ccc1-c1ncc(OCC2CCNCC2)nc1-c1ccc(CN)cc1C | 2100 |  | 3600 | 6300 |  |  |  |  |  |
| NCc1ccc(-c2ncc(OCC3CCNCC3)nc2-c2ccc(-c3ccoc3)cc2)cc1 |  | 0.3 | 780 | 590 | 98 | 96 |  |  |  |
| NCc1ccc(-c2nc(OCC3CCNCC3)cnc2-c2ccc(-c3ccoc3)cc2)cc1 | 680 | 1.2 |  |  |  |  |  |  |  |
| NCc1ccc(-c2ncc(OCC3CCNCC3)nc2-c2ccc(C3CCOCC3)nc2)cc1 | 1000 | 3 |  |  |  |  | Non-Toxic | Non-Toxic |  |
| NCc1ccc(-c2ncc(OCC3CCNCC3)nc2-c2ccc(Oc3ccccc3)cc2)cc1 | 32600 |  | > 50000 | > 50000 |  |  |  |  |  |
| Brc1ccc(-c2ncc(OCC3CCNCC3)nc2-c2ccc(Br)cc2)cc1 | 21700 | > 10 | > 50000 | 35000 |  |  |  |  |  |
| NCc1ccc(-c2ncc(OCC3CCNCC3)nc2-c2ccc(-c3cn[nH]c3)cc2)cc1 | 760 | 2.5 |  | 210 |  |  |  |  |  |
| NCc1ccc(-c2cc(CNCC3CCNCC3)sc2-c2ccc(CN)cc2)cc1 | 10700 |  | > 50000 |  |  |  |  |  |  |
| CC(C)(C)C(=O)OCc1ccc(-c2ncc(OCC3CCNCC3)nc2-c2ccc(COC(=O)C(C)(C)C)cc2)cc1 | 9800 |  | 20000 | 13400 |  |  |  |  |  |
| NCc1ccc(-c2ccc(NCC3CCNCC3)nc2-c2ccc(-c3ccoc3)cc2)cc1 | 790 | 1.2 | 1300 | 860 |  |  |  |  |  |
| c1cc(-c2ccc(-c3ncc(OCC4CCNCC4)nc3-c3ccc(-c4ccsc4)cc3)cc2)cs1 | 1400 |  | 6600 | 3600 |  |  |  |  |  |
| CC(Oc1cnc(-c2ccc(CN)cc2)c(-c2ccc(-c3ccoc3)cc2)n1)C1CCNCC1 (racemic) | 240 | 1.2 |  |  |  |  |  |  |  |
| ONCc1ccc(-c2ncc(OCCC3CCNCC3)nc2-c2ccc(CNO)cc2)cc1 | 1600 |  | 3200 | 3800 |  |  |  |  |  |
| NCc1ccc(-c2ncc(NCC3CCNCC3)nc2-c2ccc(-c3ccoc3)cc2)cc1 | 400 | 1.2 | 510 | 290 |  |  |  |  |  |
| Ic1ccc(-c2ncc(OCCC3CCNCC3)nc2-c2ccc(I)cc2)cc1 | 4700 |  | 1800 | 10200 |  |  |  |  |  |
| NCc1ccc(-c2ncc(OCC3CCNCC3)nc2-c2ccc(C3CCOCC3)cc2)cc1 | 130 | 0.6 | 820 | 2400 |  |  | Non-Toxic | Non-Toxic |  |
| NCc1ccc(-c2ncc(OCC3CCNCC3)nc2-c2ccc3[nH]ccc3c2)cc1 |  | 2.5 | 930 | 640 |  |  |  |  |  |
| CNCc1ccc(-c2ncc(OCC3CCNCC3)nc2-c2ccc(-c3ccoc3)cc2)cc1 |  | 1.2 | 870 | 730 |  |  |  |  |  |
| NCc1ccc(-c2ncc(OCC3CCNCC3)nc2-c2ccc(-c3ccncc3)cc2)cc1 | 26500 |  | > 50000 | > 50000 |  |  |  |  |  |
| NCc1ccc(-c2ncc(OCC3CCNCC3)nc2-c2ccc(O)cc2)cc1 |  | > 10 |  |  |  |  |  |  | inactive |
| CC(C)(C)c1ccc(-c2ncc(OCC3CCNCC3)nc2-c2ccc(C(C)(C)C)cc2)cc1 | 3100 | 5 | 9500 | 8400 |  |  |  |  |  |
| N#Cc1cc(-c2nc(OCC3CCNCC3)cnc2-c2ccc(CN)cc2)ccc1-c1ccoc1 | 1800 |  |  |  |  |  | Non-Toxic | Non-Toxic |  |
